Data set [1] in a line: In vitro skin penetration across excised pig skin. In kind it is in vitro ADME, Berkshire pig. The note with it: FAM-peptide conjugate vs free FAM, donor 50 μmol/L. An outline of the steps:
(§1)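 Valia-Chien diffusion cells at 37 ± 0.5 °C, stirred at 250 rpm, with excised rat back skin or Berkshire pig skin. Donor held 50 μmol/L N-terminally FAM-labelled peptide or free FAM in 0.9% NaCl with 0.5% (v/v) DMSO. Receiver sampled at 0–5 h and replaced with fresh saline; fluorescence read at 492 nm. Cumulative amount and Papp derived; at least 4 replicates.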

Data set [2] is described as follows: In vitro skin penetration across excised rat skin. In kind it is in vitro ADME, SD rats. Conditions: for skin permeability compared to the other CPPs: FAM-CPP conjugates, excised rat back skin, P < 0.01. An outline of the steps: as §1
The test system of the next data set is B16F10 cells. The data set is described as follows: Calcein-AM/PI double staining of B16F10 cells. In kind it is cell-based. Conditions: 15 μmol/L, 48 h, vs control group. The method in brief: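 B16F10 cells exposed 48 h to 15 μmol/L agents, then stained with a Calcein-AM/PI double staining kit (calcein marks live cells green, PI marks dead cells red). Imaged by inverted fluorescence microscopy.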

Data set [3] concerns human keratinocyte cells (HeKa cells). The data set is described as follows: HeKa cell viability. In kind it is cell-based. Conditions: 50 μmol/L FAM-CPP conjugate, exposure 72 h, CCK-8, n = 3. An outline of the steps: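 HeKa cells exposed to 50 μmol/L FAM or FAM–peptide conjugate for 48 and 72 h. Viability read with CCK-8; n = 3.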

Where a SMILES comes first, the peptide text is derived from it. Bridges are numbered along the chain shown (N, C = ends). The star is where a group is joined. 5FAM = O=C1OC2(c3ccc(O)cc3Oc3cc(O)ccc32)c2ccc(C(=O)*)cc21

For the compound `CC[C@H](C)[C@H](NC(=O)[C@H](CCC(N)=O)NC(=O)[C@H](CCCNC(=N)N)NC(=O)c1ccc2c(c1)C(=O)OC21c2ccc(O)cc2Oc2cc(O)ccc21)C(=O)N[C@@H](CCCCN)C(=O)N[C@@H](Cc1c[nH]c2ccccc12)C(=O)N[C@@H](Cc1c[nH]c2ccccc12)C(=O)N[C@@H](Cc1ccccc1)C(=O)N[C@@H](Cc1c[nH]c2ccccc12)C(=O)N[C@@H](Cc1c[nH]c2ccccc12)C(=O)N[C@@H](CCCNC(=N)N)C(=O)N[C@@H](CCCNC(=N)N)C(=O)N[C@@H](CCSC)C(=O)N[C@@H](CCCCN)C(=O)N[C@@H](Cc1c[nH]c2ccccc12)C(=O)N[C@@H](CCCCN)C(=O)N[C@@H](CCCCN)C(=O)O` [FAM-589WP] (5FAM-RQIKWWFWWRRMKWKK-OH), the “increase in Papp compared to free FAM, pig skin” value in data set [1] came to 60 fold. Besides, the “increase in Papp compared to free FAM, rat skin” value in data set [2] (FAM-peptide conjugate vs free FAM, excised rat skin, donor 50 μmol/L) is given as 72 fold. Take `O=c1[nH]c(=O)n([C@H]2C[C@H](O)[C@@H](CO)O2)cc1F` [FUdR, 5-fluoro-2ʹ-deoxyuridine]: in the data set on B16F10 cells, the “live cell density / dead cells by Calcein-PI staining” value is listed as “notable decrease in live cell density”. As to `CC[C@H](C)[C@H](NC(=O)[C@H](CCCCN)NC(=O)[C@@H](NC(=O)[C@H](CCC(N)=O)NC(=O)[C@H](CCCNC(=N)N)NC(=O)c1ccc2c(c1)C(=O)OC21c2ccc(O)cc2Oc2cc(O)ccc21)[C@@H](C)CC)C(=O)N[C@@H](Cc1c[nH]c2ccccc12)C(=O)N[C@@H](Cc1ccccc1)C(=O)N[C@@H](CCC(N)=O)C(=O)N[C@@H](CC(N)=O)C(=O)N[C@@H](CCCNC(=N)N)C(=O)N[C@@H](CCCNC(=N)N)C(=O)N[C@@H](CCSC)C(=O)N[C@@H](CCCCN)C(=O)N[C@@H](Cc1c[nH]c2ccccc12)C(=O)N[C@@H](CCCCN)C(=O)N[C@@H](CCCCN)C(=O)O` [Penetratin], the “cytotoxicity to HeKa cells” value in data set [3] is “did not display cytotoxicity”. Further, the “skin permeability compared to the other CPPs” value in data set [2] (donor 50 μmol/L) is “significantly higher than the other CPPs”. Turning to `C[C@H](NC(=O)c1ccc2c(c1)C(=O)OC21c2ccc(O)cc2Oc2cc(O)ccc21)C(=O)N[C@H]1CSSC[C@@H](C(=O)NCC(=O)O)NC(=O)[C@H](CCC(N)=O)NC(=O)[C@H](Cc2c[nH]cn2)NC(=O)[C@H](CCC(N)=O)NC(=O)[C@H]([C@@H](C)O)NC(=O)[C@H](CO)NC(=O)CNC(=O)[C@H]([C@@H](C)O)NC1=O` [SPACE] (5FAM-ACTGSTQHQCG-OH; disulfide 2-10), the “permeability relative to the optimized peptide 589WP” value in data set [2] (FAM conjugates, excised rat skin) is recorded as “about one-third the permeability of the optimized peptide 589WP”. Besides, the “permeability relative to wild-type penetratin” value in data set [2] (FAM conjugates, excised rat skin (Fig. 1)) is on record as “about half the permeability of wild-type penetratin”. Consider `CC[C@H](C)[C@H](NC(=O)[C@H](CCCCN)NC(=O)[C@H](CCCCN)NC(=O)[C@H](C)NC(=O)[C@H](CC(C)C)NC(=O)[C@H](C)NC(=O)[C@H](C)NC(=O)[C@H](CC(C)C)NC(=O)[C@H](C)NC(=O)[C@H](CCCCN)NC(=O)[C@H](CC(C)C)NC(=O)[C@H](CC(N)=O)NC(=O)[C@@H](NC(=O)[C@H](CCCCN)NC(=O)CNC(=O)[C@H](CC(C)C)NC(=O)[C@H](CC(C)C)NC(=O)[C@H](Cc1ccc(O)cc1)NC(=O)CNC(=O)[C@H](C)NC(=O)[C@H](CO)NC(=O)[C@H](CC(N)=O)NC(=O)[C@H](CC(C)C)NC(=O)[C@@H](NC(=O)[C@H](Cc1c[nH]c2ccccc12)NC(=O)CNC(=O)c1ccc2c(c1)C(=O)OC21c2ccc(O)cc2Oc2cc(O)ccc21)[C@@H](C)O)[C@@H](C)CC)C(=O)N[C@@H](CC(C)C)C(=O)O` [Transportan], for which the “skin permeability compared to the other CPPs” value in data set [2] (donor 50 μmol/L) was “significantly higher than the other CPPs”.

The record behind these values is PMC12892081 (Acta Pharmaceutica Sinica. B, 2025).
